Measurements reported in ChEMBL document CHEMBL1133252 (Bioorg Med Chem Lett, 2000).

What was measured:
143B = assay: Inhibitory activity against tumor osteosarcoma cell line 143B after 72 hr continuous exposure to compound; format: functional, cell-based; conditions: Homo sapiens
Outline: (§1)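 Log-phase cells were plated in triplicate at 2500–3500 cells/well, and the compound was added 24 h later for 72 h continuous exposure. […] Media: A2780/143B DMEM+5% FBS; HT29 DMEM+10% FBS; HCT116 RPMI+10% FBS; ADDP (cisplatin-resistant A2780) RPMI+5% FBS.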

A2780 = assay: Inhibitory activity against ovarian tumor cell line A2780 after 72 hr continuous exposure to compound; format: functional, cell-based; conditions: Homo sapiens, A2780, 72 h; outline: as §1
ADDP cell line = assay: Inhibitory activity against ovarian tumor cell line ADDP after 72 hr continuous exposure to compound; format: functional, cell-based; conditions: Homo sapiens; outline: as §1
HCT-116 = assay: Inhibitory activity against colon tumor cell line HCT116 after 72 hr continuous exposure to compound; format: functional, cell-based; conditions: Homo sapiens, HCT-116, 72 h; outline: as §1
HT-29 = assay: Inhibitory activity against colon tumor cell line HT-29 after 72 hr continuous exposure to compound; format: functional, cell-based; conditions: Homo sapiens, HT-29, 72 h; outline: as §1
[1] = target: Serine/threonine-protein phosphatase 2A catalytic subunit (Gallus gallus); assay: Inhibitory activity against partially purified (chicken skeletal muscle) Protein phosphatase 2A
[2] = target: Serine/threonine-protein phosphatase 2A catalytic subunit alpha isoform (Homo sapiens) (UniProt P67775); assay: The compound was tested for the selectivity against protein phosphatases 2A
L1210 = assay: Inhibitory activity against L1210 leukemia cells; format: functional, cell-based; conditions: Mus musculus
DNA topoisomerase 2 = target: T1, DNA topoisomerase 2 (Drosophila melanogaster, UniProt P15348); assay: Inhibition of topoisomerase IIin vitro through a novel, non-DNA-strandcleaving mechanism
T1 sequence (P15348 whole entry): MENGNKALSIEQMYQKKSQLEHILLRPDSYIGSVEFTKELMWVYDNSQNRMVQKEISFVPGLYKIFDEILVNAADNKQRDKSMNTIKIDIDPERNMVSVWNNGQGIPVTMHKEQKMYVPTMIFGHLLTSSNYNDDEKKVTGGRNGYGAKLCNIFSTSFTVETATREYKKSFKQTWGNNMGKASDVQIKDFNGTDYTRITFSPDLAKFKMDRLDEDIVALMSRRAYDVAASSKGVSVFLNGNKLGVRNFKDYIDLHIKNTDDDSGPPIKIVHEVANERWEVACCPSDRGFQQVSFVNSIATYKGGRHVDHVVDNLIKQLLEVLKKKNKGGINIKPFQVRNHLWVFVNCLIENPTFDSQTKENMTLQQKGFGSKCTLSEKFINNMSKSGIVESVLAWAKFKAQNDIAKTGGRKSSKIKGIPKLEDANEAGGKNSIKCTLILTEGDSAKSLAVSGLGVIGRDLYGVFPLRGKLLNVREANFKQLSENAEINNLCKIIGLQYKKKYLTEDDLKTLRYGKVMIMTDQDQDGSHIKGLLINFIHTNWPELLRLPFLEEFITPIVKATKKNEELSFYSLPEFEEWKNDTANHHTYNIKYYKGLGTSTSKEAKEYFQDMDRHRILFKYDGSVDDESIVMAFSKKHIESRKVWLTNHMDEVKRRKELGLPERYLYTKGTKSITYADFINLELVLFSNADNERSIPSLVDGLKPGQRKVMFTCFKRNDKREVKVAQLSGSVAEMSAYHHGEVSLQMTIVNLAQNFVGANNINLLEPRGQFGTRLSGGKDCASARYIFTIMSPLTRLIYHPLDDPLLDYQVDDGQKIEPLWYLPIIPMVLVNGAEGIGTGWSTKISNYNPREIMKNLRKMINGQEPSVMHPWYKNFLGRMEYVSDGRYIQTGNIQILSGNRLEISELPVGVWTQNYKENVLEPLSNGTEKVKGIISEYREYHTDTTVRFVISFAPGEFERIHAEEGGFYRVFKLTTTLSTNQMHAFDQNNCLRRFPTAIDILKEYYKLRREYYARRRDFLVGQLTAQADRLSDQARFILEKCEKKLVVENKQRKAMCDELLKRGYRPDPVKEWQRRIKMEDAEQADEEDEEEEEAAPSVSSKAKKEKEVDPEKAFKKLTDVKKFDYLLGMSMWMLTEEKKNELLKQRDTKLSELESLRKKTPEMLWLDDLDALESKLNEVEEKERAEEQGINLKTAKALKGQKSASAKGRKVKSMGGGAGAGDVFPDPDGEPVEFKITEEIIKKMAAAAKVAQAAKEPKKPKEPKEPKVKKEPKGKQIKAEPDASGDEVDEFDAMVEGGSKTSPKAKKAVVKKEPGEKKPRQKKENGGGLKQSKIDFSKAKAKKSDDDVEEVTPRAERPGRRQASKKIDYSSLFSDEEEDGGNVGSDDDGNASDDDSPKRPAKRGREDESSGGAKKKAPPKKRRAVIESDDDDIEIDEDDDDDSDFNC

Serine/threonine-protein phosphatase 2A catalytic subunit alpha isoform (Homo sapiens), sequence (P67775 whole entry, canonical isoform): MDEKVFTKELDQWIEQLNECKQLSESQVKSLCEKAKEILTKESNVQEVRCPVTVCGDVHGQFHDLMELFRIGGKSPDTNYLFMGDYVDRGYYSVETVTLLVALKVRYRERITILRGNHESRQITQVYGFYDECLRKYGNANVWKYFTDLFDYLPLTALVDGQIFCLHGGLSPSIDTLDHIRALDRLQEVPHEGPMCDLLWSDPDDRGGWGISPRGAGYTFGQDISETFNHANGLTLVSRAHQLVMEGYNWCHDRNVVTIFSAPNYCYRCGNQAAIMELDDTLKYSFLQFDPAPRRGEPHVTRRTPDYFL

Structure (SMILES)	IC50 (143B)	IC50 (A2780)	IC50 (ADDP cell line)	IC50 (HCT-116)	IC50 (HT-29)	IC50 [1]	Selectivity [2]	IC50 (L1210)	IC50 (DNA topoisomerase 2)
COC1OC(=O)[C@H]2[C@@H]1[C@@H]1CC[C@H]2O1 (some centres undefined)	> 1000 µM	538 µM	323 µM	143 µM	28 µM	> 1000 µM			
CCCOC1OC(=O)[C@H]2[C@@H]1[C@@H]1CC[C@H]2O1 (some centres undefined)	> 1000 µM	375 µM	535 µM	195 µM	41 µM				
CCOC1OC(=O)[C@H]2[C@@H]1[C@@H]1CC[C@H]2O1 (some centres undefined)	103 µM	100 µM	107 µM	80 µM	26 µM				
O=C1OC(=O)[C@H]2[C@@H]1[C@@H]1CC[C@H]2O1	43 µM	50 µM	47 µM	24 µM	33 µM				
COC(=O)C1C(C(=O)O)[C@@H]2CC[C@H]1O2 (single isomer, unassigned)	118 µM	100 µM	180 µM	76 µM	105 µM				
CCCOC(=O)C1C(C(=O)O)[C@@H]2CC[C@H]1O2 (single isomer, unassigned)			315 µM	75 µM	15 µM				
CCOC(=O)C1C(C(=O)O)[C@@H]2CC[C@H]1O2 (single isomer, unassigned)	437 µM	185 µM	330 µM	266 µM	243 µM	0.45 µM	6.6		
C[C@@]12C(=O)OC(=O)[C@]1(C)[C@H]1CC[C@@H]2O1 [CANTHARIDIN]	10 µM	10 µM	11 µM	9 µM	6.4 µM				
C[C@@](O)(/C=C/[C@H]1CC=CC(=O)O1)[C@@H](C[C@@H](O)\C=C/C=C\C=C\CO)OP(=O)(O)O [FOSTRIECIN]						0.0034 µM		460 nM	40 µM
